Screening data as filed in PubChem.
EphB4 ephrin blk = EphB4-ephrin-B2 interaction antagonists, primary screen, biochemical, TNYL-RAW peptide probe, fluorescence polarization; EphB4 LBD / TNYL-RAW-Alexa532 peptide; inhibition, % at 7 µM; 0.15% of 97,000 active; AID 720, 2007;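 active = inhibition above the screen-wide mean inhibition plus 3 SD, cut at about 15% in these data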;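 note: 0% = DMSO wells and 100% = excess unlabeled TNYL-RAW peptide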
Target sequence (P54760 whole entry, looked up, the tested form may be a part): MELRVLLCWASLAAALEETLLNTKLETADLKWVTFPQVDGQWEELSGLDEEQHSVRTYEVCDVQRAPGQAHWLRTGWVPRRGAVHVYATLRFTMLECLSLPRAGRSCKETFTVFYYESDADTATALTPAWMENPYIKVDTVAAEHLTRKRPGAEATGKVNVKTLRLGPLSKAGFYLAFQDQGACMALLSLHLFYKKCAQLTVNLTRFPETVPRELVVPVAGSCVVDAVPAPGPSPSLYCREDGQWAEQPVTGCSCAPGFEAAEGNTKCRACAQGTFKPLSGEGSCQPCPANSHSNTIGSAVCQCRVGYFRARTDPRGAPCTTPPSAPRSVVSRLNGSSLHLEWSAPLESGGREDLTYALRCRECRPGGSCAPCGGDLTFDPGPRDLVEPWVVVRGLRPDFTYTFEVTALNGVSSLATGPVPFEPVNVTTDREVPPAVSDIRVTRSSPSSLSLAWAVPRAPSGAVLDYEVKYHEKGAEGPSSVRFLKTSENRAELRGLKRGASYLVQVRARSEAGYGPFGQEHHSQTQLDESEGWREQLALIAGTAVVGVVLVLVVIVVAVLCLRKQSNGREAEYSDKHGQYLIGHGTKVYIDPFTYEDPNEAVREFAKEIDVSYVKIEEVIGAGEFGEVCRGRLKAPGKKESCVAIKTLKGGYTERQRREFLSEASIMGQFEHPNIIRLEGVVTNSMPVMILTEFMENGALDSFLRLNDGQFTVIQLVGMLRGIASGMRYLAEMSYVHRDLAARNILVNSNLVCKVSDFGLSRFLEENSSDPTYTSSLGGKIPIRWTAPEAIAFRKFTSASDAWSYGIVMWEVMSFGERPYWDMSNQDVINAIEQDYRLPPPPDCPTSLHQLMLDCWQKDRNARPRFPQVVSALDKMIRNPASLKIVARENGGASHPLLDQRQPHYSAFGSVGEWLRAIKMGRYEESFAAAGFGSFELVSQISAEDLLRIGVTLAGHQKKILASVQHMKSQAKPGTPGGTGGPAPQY
Rev-RRE block = HIV-1 Rev-RRE binding inhibitors, primary screen, biochemical, FRET, protein-RNA interaction | P05866 | Rev peptide-RRE RNA binding | inhibition, % at 8 µM | 0.79% of 97,000 active;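 active = inhibition above the screen-wide mean plus 3 SD, cut at about 35% in these data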;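 note: 0% = median DMSO wells and 100% = median Neomycin B control wells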
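Probe or stimulus: fluorescein-Rev peptide as binding partner; assay system: Cy5-tagged RRE RNA duplex with fluorescein-tagged Rev peptide; timing: 5 min compound–RNA preincubation, then 15 min with peptide, 25 °C; medium: HEPES pH 7.5 buffer with KCl, MgCl2, NaCl and EDTA; signal: fluorescein-to-Cy5 FRET, 480 nm excitation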
PostGolgi yeast = phenotypic screen on post-Golgi transport, primary screen | AID 739, 2007 | 0.9% of 98,000 active | inhibition, % at 10 µM | post-Golgi transport phenotypic cell assay;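 note: yeast cells grown in 1536-well plates; yeast grown about 18 h at 30C before absorbance read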
Plk1 PBD FP = Plk1 polo box domain binding inhibitors, primary screen, biochemical, fluorescence polarization; Serine/threonine-protein kinase PLK1 (Homo sapiens), P53350; Plk1 PBD phosphopeptide binding; inhibition, %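 (tested at about 20 µM)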; 0.13% of 97,000 active; in the data active = inhibition above about 34%, passing the limit was not always enough
PLK1 inh = human PLK1 kinase inhibitors, primary screen, biochemical, TR-FRET. Serine/threonine-protein kinase PLK1 (Homo sapiens), P53350. recombinant PLK1 kinase, TR-FRET peptide phosphorylation. inhibition, % at 10 µM. 0.53% of 97,000 active. AID 619, 2007;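 active = inhibition of 50% or more in the single-concentration screen; inactive = inhibition below 50%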;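 note: 0% = DMSO max control and 100% = H-89 dihydrochloride min control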
PostGolgi ctrl = growth inhibition of yeast control strain, primary screen, counter-screen for post-Golgi transport modulator project; efflux-deficient yeast background strain, growth absorbance A615, 16 h; inhibition, % at 10 µM; 5% of 98,000 active; AID 738, 2007
* marks the source's active call; other numbers are inactive results; x = no result shown. In the library only some 6.4% were active in any assay of this set; here they are far more common. Cut-off read from the data, not from the text of the source, unless noted: active = inhibition above about 30%; inactive = the rest.

SMILES	EphB4 ephrin blk	Rev-RRE block	PostGolgi yeast	Plk1 PBD FP	PLK1 inh	PostGolgi ctrl
Nc1cc2c([N+](=O)[O-])cccc2o1	-8.0	50.6*	-6.1	-9.2	16.4	14.3
O=[N+]([O-])c1nn(-c2ccc3c(c2)OCCO3)n(O)c1=NCc1ccccc1Cl	-7.0	6.2	0.0	-21.4	-20.8	44.3*
O=C(NC1CCS(=O)(=O)C1)C12CC3CC(CC(C3)C1)C2 (centres undefined)	1.1	3.9	12.8	7.5	-2.7	2.0
CCOc1cc(C#N)c(NC(=O)c2cccnc2Cl)cc1OCC	2.3	5.2	-3.4	-3.3	-21.8	6.3
Cc1cc(C)cc(NC(=S)NC(=O)CCN2C(=O)c3ccccc3C2=O)c1	5.5	-1.1	87.5*	18.6	5.1	91.6*
COC(=O)c1ccc(-c2ccc(CNCC(O)c3ccccc3)o2)cc1 (centres undefined)	x	x	-7.8	x	x	17.4
COc1ccc(C)cc1-n1nnnc1SCc1nc2ccccc2s1	-10.7	17.2	-2.4	-12.0	-5.5	34.6*
COc1cccc(-c2csc(N3CCN(S(=O)(=O)c4ccc(F)cc4)CC3)n2)c1	x	x	-1.3	x	x	36.8*
COc1ccc(C(=O)CSc2nnc(CNc3ccc(C)cc3C)n2Cc2ccco2)cc1	-0.6	-0.2	1.1	-6.2	-10.9	15.3
COC(=O)c1ccc(Cn2c(O)c(N=O)c3ccccc32)o1	-1.4	6.5	-3.9	-5.5	-9.8	12.5
COCCn1c(CN2CCN(c3ccccc3)CC2)nc2c1c(=O)n(C)c(=O)n2C	0.6	7.5	x	-32.1	-8.0	x
CCCCN(Cc1ccccc1)S(=O)(=O)c1cc(Br)cc2c1N(C(C)=O)C(C)C2 (centres undefined)	2.0	12.9	9.6	-12.2	-3.4	36.2*
O=C(c1n[nH]c2ccccc12)N1CCN(S(=O)(=O)c2ccc3ccccc3c2)CC1	6.2	7.4	14.1	-8.2	-13.4	55.8*
Cc1ccc(OCC(=O)N/N=C/c2ccc([N+](=O)[O-])o2)cc1	-1.9	2.8	4.6	-16.6	-4.4	21.2
Cc1ccc(C(=O)CSc2nnc(CNc3ccc(C)cc3C)n2Cc2ccco2)cc1	3.8	7.8	-4.4	1.1	-7.8	40.5*
CCOC(=O)CSc1nc2cc(C(=O)NCc3ccco3)ccc2c(=O)n1C1CCCCC1	4.4	9.2	-7.0	-15.4	-2.4	45.2*
O=C(Cc1cccs1)NCCn1ccc2ccccc21	x	x	-6.0	x	x	36.1*
O=C1c2ccccc2C(=O)N1CCc1nc(-c2ccncc2)no1	5.7	-2.5	-1.8	-3.6	-5.9	-5.5
c1ccc2c(c1)ncn2CCCOc1ccc2c(c1)CCC2	-5.3	8.7	-1.3	27.9	-33.4	34.4*
COc1ccccc1-c1cc(C(=O)N2CCN(c3ccccc3OC)CC2)no1	0.5	0.9	3.9	13.6	-2.3	37.6*
COc1ccc(S(=O)(=O)Cc2ccc(C(=O)NCc3ccc(F)cc3)o2)cc1	0.0	2.6	-0.2	-0.2	-7.0	16.4
COc1ccc(-n2nnnc2SCc2nc3ccccc3s2)cc1	2.8	12.5	-4.9	-15.0	-6.9	15.6
C#CCSc1nnc(-c2ccc(OC)cc2)o1	-2.1	5.0	22.6	7.4	-1.1	16.3
CN1CCN(CCCNC(=O)c2ccc3c(c2)N(Cc2ccccc2)CCS3)CC1	-3.5	-1.8	-6.4	0.3	-7.9	-3.9
O=C(NC(=S)NCCc1ccccc1)c1ccccc1	-0.4	-3.4	3.2	8.1	-1.3	17.4
SMILES	EphB4 ephrin blk	Rev-RRE block	PostGolgi yeast	Plk1 PBD FP	PLK1 inh	PostGolgi ctrl
Cc1ccnc(N2CCC(C(=O)Nc3cccc(C(F)(F)F)c3)CC2)n1	x	x	0.9	x	x	8.1
Cn1c(SCC(=O)Nc2ccc(NC(=O)c3cccs3)cc2)nnc1-c1ccncc1	-6.3	2.9	x	-3.5	-14.8	x
Cc1ccc2nc(NC(=O)CCCc3nc4ccccc4s3)sc2c1	0.1	7.7	-2.7	-12.1	-5.8	45.2*
O=C(Cc1ccc(-c2ccccc2)cc1)NCCN1CCOCC1	x	x	1.6	x	x	6.7
Cc1cc(=O)n2c(-c3ccccc3C)n[nH]c2n1	-10.0	5.7	31.0*	28.4	-5.2	4.6
Cc1cccc(-c2c3c(=O)n(C)c(=O)n(C)c3cn2C2CCCCC2)c1	1.3	-3.9	76.5*	9.4	-10.2	27.9
CC(C)(Oc1ccc(Cl)cc1)C(=O)N1CCN(c2ccccn2)CC1	1.3	7.3	1.4	7.5	-7.2	49.9*
CC(C)n1c(SCC(=O)Nc2ccccc2)nc2c1c(=O)n(C)c(=O)n2C	2.0	7.7	x	10.0	-11.2	x
COc1ccc(S(=O)(=O)N(C)CC(=O)NCc2cccnc2)cc1	-1.7	2.7	6.2	10.0	-3.2	-2.6
Cc1cccc(N2CCN(C(c3cccs3)c3nnnn3C(C)(C)C)CC2)c1C (centres undefined)	3.9	7.5	12.0	-2.2	-0.9	40.2*
Cc1ccc(-c2nnc(-c3ccccc3)o2)cc1	-2.5	9.4	x	-4.9	-11.8	x
Cc1ccc(-n2c(C)cc3c2CC(C)(C)CC3=O)cc1C	5.8	9.6	16.1	10.3	5.5	31.2*
N#Cc1ccc(CSc2nnc(Cc3cccs3)n2Cc2ccco2)cc1	2.7	4.3	20.7	-8.1	-14.6	5.1
Cc1c2c(nc3c(C(=O)NC4CCCCC4C)cnn13)CCCC2 (centres undefined)	0.3	9.2	-2.2	15.1	-9.7	56.3*
CCOC(=O)CSc1nc2cc(C(=O)NCc3ccco3)ccc2c(=O)n1-c1ccc(F)cc1	x	x	9.7	x	x	5.2
Nc1nc(NC(=O)c2cccnc2)nn1-c1ccccc1	-11.1	3.4	0.5	1.1	-6.0	2.5
COC(=O)c1ccc(CSc2nc3ccccc3c(=O)n2CC(C)C)o1	-2.0	4.5	-1.4	-13.7	-5.5	27.4
O=C(c1ccc(Cl)cc1)c1cnc2ccccn12	2.6	-6.4	-4.7	17.1	-1.6	10.0
O=C(CCc1ccccc1)NNC(=S)NC(=O)c1ccccc1	-0.1	5.8	20.6	3.7	-3.9	32.4*
COCCCNc1nc(SCc2ccccc2)nc2sc3c(c12)CCC3	8.4	1.1	-6.7	-16.9	0.0	9.6
O=C(CSc1nnc(CNc2ccc(F)cc2)n1Cc1ccccc1)N1CCOCC1	-3.8	-1.6	-3.8	18.1	2.4	-3.6
Cc1ccc([C@@H]2C3COCC=C3C(C#N)=C(N)C2(C#N)C#N)o1 (some centres undefined)	-0.5	41.6*	-6.5	-17.2	-0.8	8.3
